The values that follow come from ChEMBL document CHEMBL2311516, “Structure-activity relationship studies of argiotoxins: selective and potent inhibitors of ionotropic glutamate receptors” (J Med Chem, 2013).

Assay [1] deals with Glutamate NMDA receptor; Grin1/Grin2a (Rattus norvegicus, UniProt P35439+Q00959). Nature of the assay: Inhibition of rat GluN1/2A receptor expressed in Xenopus laevis oocyte assessed as glutamate and glycine-induced current at holding potentials from -80 to -40 mV by two electrode voltage clamp analysis. In a few lines: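 Oocytes injected with 25 nL GluN1/N2A cRNA (1:1, 0.05 ng/nL), held at 17 °C in Barth's medium with gentamicin, recorded 3−6 days later by two-electrode voltage clamp in frog Ringer's. Current evoked by 100 μM L-glutamate plus 100 μM glycine, antagonist coapplied at rising levels; holding potentials −40, −60, −80 mV. IC50 from logistic fit, triplicate curves.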

The species entered for assay [2] is Rattus norvegicus. Nature of the assay: Selectivity ratio of IC50 for rat GluA1 receptor flip form to IC50 for rat GluN1/2A receptor. Summed up:
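Ratio IC50(GluA1)/IC50(GluN1/2A), each IC50 from composite dose−response data of 5 to 10 oocytes in two-electrode voltage clamp. GluA1_i driven by 300 μM glutamate; GluN1/2A driven by 100 μM glutamate plus 100 μM glycine; antagonist coapplied.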

A further assay addresses Glutamate receptor 1 (Rattus norvegicus, UniProt P19490). Nature of the assay: Inhibition of rat GluA1 receptor flip form expressed in Xenopus laevis oocyte assessed as glutamate-induced current at holding potentials from -80 to -40 mV by two electrode voltage clamp analysis. Summed up: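 Oocytes injected with 25 nL GluA1_i cRNA (1 ng/nL), kept at 17 °C in Barth's medium with gentamicin, recorded 3−6 days later under two-electrode voltage clamp in frog Ringer's superfusion. Current evoked by 300 μM L-glutamate, then increasing antagonist coapplied with agonist; holding potentials −40, −60, −80 mV. Per-oocyte logistic fit for IC50, triplicate curves.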

For assay [3], the species on record is Rattus norvegicus. Nature of the assay: Selectivity ratio of IC50 for rat GluN1/2A receptor to IC50 for rat GluA1 receptor flip form. In a few lines: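 Ratio IC50(GluN1/2A)/IC50(GluA1), each IC50 from composite dose−response data of 5 to 10 oocytes in two-electrode voltage clamp. GluA1_i driven by 300 μM glutamate; GluN1/2A driven by 100 μM glutamate plus 100 μM glycine; antagonist coapplied.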

As a reminder, the IC50 is the concentration at which inhibition is half-maximal.

Molecules are shown by their SMILES.

Sequence of Glutamate receptor 1 (P19490 whole entry, the tested form may be a part): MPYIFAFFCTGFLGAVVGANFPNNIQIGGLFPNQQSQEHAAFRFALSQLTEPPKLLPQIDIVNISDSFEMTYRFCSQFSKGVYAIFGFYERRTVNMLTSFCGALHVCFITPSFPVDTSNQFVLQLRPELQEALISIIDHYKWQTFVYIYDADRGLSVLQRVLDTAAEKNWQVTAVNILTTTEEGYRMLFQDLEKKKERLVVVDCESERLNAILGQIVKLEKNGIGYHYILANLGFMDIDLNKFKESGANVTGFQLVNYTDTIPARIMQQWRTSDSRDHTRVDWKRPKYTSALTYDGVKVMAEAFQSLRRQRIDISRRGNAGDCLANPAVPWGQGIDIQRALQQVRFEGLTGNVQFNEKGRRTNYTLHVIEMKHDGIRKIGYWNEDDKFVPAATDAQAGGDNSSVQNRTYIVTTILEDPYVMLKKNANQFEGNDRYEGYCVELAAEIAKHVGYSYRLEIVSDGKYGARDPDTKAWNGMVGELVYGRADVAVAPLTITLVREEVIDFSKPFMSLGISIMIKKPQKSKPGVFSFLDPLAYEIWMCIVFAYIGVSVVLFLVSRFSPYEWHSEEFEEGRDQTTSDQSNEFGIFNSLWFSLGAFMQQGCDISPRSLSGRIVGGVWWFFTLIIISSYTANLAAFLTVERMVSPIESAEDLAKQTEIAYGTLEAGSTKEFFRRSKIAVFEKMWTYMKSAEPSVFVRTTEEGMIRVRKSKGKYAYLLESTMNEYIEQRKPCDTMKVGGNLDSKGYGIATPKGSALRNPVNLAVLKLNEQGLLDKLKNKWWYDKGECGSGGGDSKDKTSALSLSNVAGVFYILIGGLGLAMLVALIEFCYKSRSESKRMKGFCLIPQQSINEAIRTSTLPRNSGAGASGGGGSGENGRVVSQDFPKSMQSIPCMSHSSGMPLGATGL
Sequence of Glutamate NMDA receptor; Grin1/Grin2a (Q00959 whole entry, other chains not shown): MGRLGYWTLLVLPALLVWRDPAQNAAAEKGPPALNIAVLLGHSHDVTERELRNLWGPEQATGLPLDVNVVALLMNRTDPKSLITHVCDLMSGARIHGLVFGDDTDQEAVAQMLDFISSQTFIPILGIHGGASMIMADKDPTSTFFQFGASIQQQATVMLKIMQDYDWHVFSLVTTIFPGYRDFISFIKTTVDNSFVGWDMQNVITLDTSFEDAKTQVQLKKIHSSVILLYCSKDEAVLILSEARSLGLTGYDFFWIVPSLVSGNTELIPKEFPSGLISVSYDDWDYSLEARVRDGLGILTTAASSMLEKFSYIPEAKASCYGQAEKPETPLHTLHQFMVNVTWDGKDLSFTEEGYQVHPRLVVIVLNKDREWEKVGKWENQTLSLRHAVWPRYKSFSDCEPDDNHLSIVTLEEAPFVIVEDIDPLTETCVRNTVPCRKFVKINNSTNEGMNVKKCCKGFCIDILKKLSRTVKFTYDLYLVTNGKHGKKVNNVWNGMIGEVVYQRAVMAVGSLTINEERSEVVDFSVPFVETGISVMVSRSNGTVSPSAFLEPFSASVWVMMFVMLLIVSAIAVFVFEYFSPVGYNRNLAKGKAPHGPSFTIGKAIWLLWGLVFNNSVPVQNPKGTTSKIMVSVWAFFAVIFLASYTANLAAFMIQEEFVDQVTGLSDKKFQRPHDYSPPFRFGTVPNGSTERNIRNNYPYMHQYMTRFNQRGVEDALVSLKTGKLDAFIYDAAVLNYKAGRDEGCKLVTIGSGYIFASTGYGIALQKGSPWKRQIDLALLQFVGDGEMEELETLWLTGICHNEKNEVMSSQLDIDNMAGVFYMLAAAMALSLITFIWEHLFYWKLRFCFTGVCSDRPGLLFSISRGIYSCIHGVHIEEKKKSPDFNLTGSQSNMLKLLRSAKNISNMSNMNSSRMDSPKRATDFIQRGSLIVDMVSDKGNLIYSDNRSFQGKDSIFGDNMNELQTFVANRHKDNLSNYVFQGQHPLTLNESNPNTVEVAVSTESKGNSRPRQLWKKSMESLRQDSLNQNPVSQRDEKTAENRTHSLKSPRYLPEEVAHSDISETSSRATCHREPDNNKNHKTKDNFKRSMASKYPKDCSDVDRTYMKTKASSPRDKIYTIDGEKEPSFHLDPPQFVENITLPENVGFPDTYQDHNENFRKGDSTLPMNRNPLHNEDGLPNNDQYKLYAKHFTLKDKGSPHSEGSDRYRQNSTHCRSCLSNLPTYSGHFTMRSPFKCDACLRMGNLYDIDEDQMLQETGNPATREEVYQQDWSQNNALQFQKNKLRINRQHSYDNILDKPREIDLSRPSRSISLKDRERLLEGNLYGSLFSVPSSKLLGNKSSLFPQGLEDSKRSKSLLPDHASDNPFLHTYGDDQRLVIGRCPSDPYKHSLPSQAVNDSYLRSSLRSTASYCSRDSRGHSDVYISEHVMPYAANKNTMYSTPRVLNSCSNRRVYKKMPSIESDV

For `N=C(N)NCCC[C@H](N)C(=O)NCCCNCCCNCCCCCNC(=O)[C@H](CC(N)=O)NC(=O)Cc1ccc(O)cc1O`, the concentration for half-maximal inhibition (IC50) in assay [1] turned out to be 10 nM. The Ratio IC50 in the assay filed under Rattus norvegicus [2] was 8.
In the case of `N=C(N)NCCC[C@H](N)C(=O)NCCCCCNCCCCCCCNC(=O)[C@H](CC(N)=O)NC(=O)Cc1ccc(O)cc1O`, the Ratio IC50 in the assay filed under Rattus norvegicus [2] was 7.
Regarding `NC(=O)C[C@H](NC(=O)Cc1ccc(O)cc1O)C(=O)NCCCCCCCCCNCCCNC(=O)[C@@H](N)CCCN=C(N)N`, the IC50 in assay [1] amounted to 14 nM; at Glutamate receptor 1 it was 454 nM.
`N=C(N)NCCC[C@H](N)C(=O)NCCCNCCCCCCCCCNC(=O)[C@H](CC(N)=O)NC(=O)Cc1ccc(O)cc1O`: the Ratio IC50 in the assay filed under Rattus norvegicus [2] worked out at 32.
On the same count and under the same terms, under `N=C(N)NCC[C@@H](N)C(=O)NCCCCCNCCCCCCCNC(=O)[C@@H](NC(=O)Cc1ccc(O)cc1O)c1c[nH]c2ccccc12` stands 3.4.
For the molecule `N=C(N)NCC[C@@H](N)C(=O)NCCCCCNCCCCCCCNC(=O)[C@H](CC(=O)O)NC(=O)Cc1ccc(O)cc1O`, the IC50 came to 2230 nM in assay [1] and 167 nM at Glutamate receptor 1. The Ratio IC50 in the assay listed under Rattus norvegicus [3] was found to be 13; in the assay filed under Rattus norvegicus [2] it was 0.07.
For `NC(=O)C[C@H](NC(=O)Cc1ccc(O)cc1O)C(=O)NCCCCCCCNCCCCCNC(=O)[C@@H](N)CCCN=C(N)N`, the results for the IC50 (in assay [1]; on Glutamate receptor 1) were 17 nM and 118 nM, respectively.
In the case of `N=C(N)NCCC[C@H](N)C(=O)NCCCCCCNCCCCCCNC(=O)[C@H](CC(N)=O)NC(=O)Cc1ccc(O)cc1O`, the values for the IC50 (in assay [1]; at Glutamate receptor 1) were 21 nM and 46 nM, respectively. Moreover, the Ratio IC50 in the assay listed under Rattus norvegicus [2] amounted to 2.
In the case of `N=C(N)NCCC[C@H](N)C(=O)NCCCCCCCCCNCCCNC(=O)[C@H](CC(N)=O)NC(=O)Cc1ccc(O)cc1O`, the IC50 in assay [1] was above 3000 nM; on Glutamate receptor 1, 171 nM. Also, the Ratio IC50 in the assay filed under Rattus norvegicus [3] and in the assay listed under Rattus norvegicus [2] was below 0.06 throughout.
As to `N=C(N)NCCC[C@H](N)C(=O)NCCCCNCCCCCCCCNC(=O)[C@H](CC(N)=O)NC(=O)Cc1ccc(O)cc1O`, the Ratio IC50 in the assay listed under Rattus norvegicus [2] amounted to 10.
For `N=C(N)NCCC[C@H](N)C(=O)NCCCCCCCCNCCCCNC(=O)[C@H](CC(N)=O)NC(=O)Cc1ccc(O)cc1O`, the half-inhibitory concentration (IC50) in assay [1] came out at 231 nM; on Glutamate receptor 1 it was 19 nM. Moreover, the Ratio IC50 came out at 12 in the assay filed under Rattus norvegicus [3] and 0.08 in the assay filed under Rattus norvegicus [2].
On the same counts, the results for `N=C(N)NCCC[C@H](N)C(=O)NCCCCCCCNCCCCCNC(=O)[C@H](CC(N)=O)NC(=O)Cc1ccc(O)cc1O` are 842 nM, 78 nM, 11 and 0.09.
In the case of `NC(=O)C[C@H](NC(=O)Cc1ccc(O)cc1O)C(=O)NCCCCCCCCNCCCCNC(=O)[C@@H](N)CCCN=C(N)N`, the IC50 amounted to 8 nM in assay [1] and 83 nM on Glutamate receptor 1.
